The values below come from ChEMBL document CHEMBL1132562, “Ajoene is an inhibitor and subversive substrate of human glutathione reductase and Trypanosoma cruzi trypanothione reductase: crystallographic, kinetic, and spectroscopic studies” (J Med Chem, 1999).

Substrate in series [1]: C=CCSS/C=C/C[S+]([O-])CC=C
The series can be described thus: (§1) Km value determined against human Glutathione reductase (GR) by oxidation of NADPH. Put shortly:
(§2)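 Recombinant human glutathione reductase in GR assay buffer (phosphate, 200 mM KCl, 1 mM EDTA, pH 6.9) at 25 °C with 150 μM NADPH and ajoene or DATS as substrate. NADPH consumption read at 340 nm. Where GSH is present, it is added to the mixture. Controls held NADPH and enzyme only (intrinsic oxidase activity).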

Substrate in series [2]: C=CCSS/C=C\C[S+]([O-])CC=C
The description is as §1. Put shortly:
as §2

Substrate in series [3]: C=CCSSSCC=C
The description is as §1. Summed up:
as §2

Substrate in series [4]: C=CCSS/C=C/C[S+]([O-])CC=C
The series can be described thus: (§3) Km value determined against Trypanothione reductase (TR). The conditions noted are these: Trypanosoma cruzi. Put shortly:
(§4)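 T. cruzi trypanothione reductase, recombinant, with NADPH and ajoene as substrate in TR assay buffer (40 mM Hepes, 1 mM EDTA, pH 7.5) at 25 °C. NADPH oxidation followed as absorbance decrease at 340 nm. Controls held only NADPH and enzyme, giving the intrinsic oxidase activity.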

Substrate in series [5]: C=CCSS/C=C\C[S+]([O-])CC=C
The series is described as §3. The following applies: Trypanosoma cruzi. Put shortly: as §4

Substrate in series [6]: C=CCSS/C=C\C[S+]([O-])CC=C
The series can be described thus: Km value determined against Trypanothione reductase (TR) by oxidation of NADPH. The following applies: Trypanosoma cruzi.

Substrate in series [7]: C=CCSS/C=C/C[S+]([O-])CC=C
The series can be described thus: Kcat value determined against Trypanothione reductase (TR) by oxidation of NADPH. The following applies: Trypanosoma cruzi. Put shortly: as §4

B1: Glutathione reductase, mitochondrial (Homo sapiens), P00390 (protein)
chain: MALLPRALSAGAGPSWRRAARAFRGFLLLLPEPAALTRALSRAMACRQEPQPQGPPPAAGAVASYDYLVIGGGSGGLASARRAAELGARAAVVESHKLGGTCVNVGCVPKKVMWNTAVHSEFMHDHADYGFPSCEGKFNWRVIKEKRDAYVSRLNAIYQNNLTKSHIEIIRGHAAFTSDPKPTIEVSGKKYTAPHILIATGGMPSTPHESQIPGASLGITSDGFFQLEELPGRSVIVGAGYIAVEMAGILSALGSKTSLMIRHDKVLRSFDSMISTNCTEELENAGVEVLKFSQVKEVKKTLSGLEVSMVTAVPGRLPVMTMIPDVDCLLWAIGRVPNTKDLSLNKLGIQTDDKGHIIVDEFQNTNVKGIYAVGDVCGKALLTPVAIAAGRKLAHRLFEYKEDSKLDYNNIPTVVFSHPPIGTVGLTEDEAIHKYGIENVKTYSTSFTPMYHAVTKRKTKCVMKMVCANKEEKVVGIHMQGLGCDEMLQGFAVAVKMGATKADFDNTVAIHPTSSEELVTLR
In general, Km refers to the substrate concentration at which the rate is half of its maximum. For the protein B1, the Michaelis-Menten constant (Km) in series [1] amounted to 800 µM; in series [2] it was 380 µM; in series [3], 160 µM.

B2: Trypanothione reductase (Trypanosoma cruzi), P28593 (protein)
chain: MMSKIFDLVVIGAGSGGLEAAWNAATLYKKRVAVIDVQMVHGPPFFSALGGTCVNVGCVPKKLMVTGAQYMEHLRESAGFGWEFDRTTLRAEWKKLIAVKDEAVLNINKSYEEMFRDTEGLEFFLGWGSLESKNVVNVRESADPASAVKERLETENILLASGSWPHMPNIPGIEHCISSNEAFYLPEPPRRVLTVGGGFISVEFAGIFNAYKPKDGQVTLCYRGEMILRGFDHTLREELTKQLTANGIQILTKENPAKVELNADGSKSVTFESGKKMDFDLVMMAIGRSPRTKDLQLQNAGVMIKNGGVQVDEYSRTNVSNIYAIGDVTNRVMLTPVAINEAAALVDTVFGTNPRKTDHTRVASAVFSIPPIGTCGLIEEVASKRYEVVAVYLSSFTPLMHNISGSKYKTFVAKIITNHSDGTVLGVHLLGDNAPEIIQGVGICLKLNAKISDFYNTIGVHPTSAEELCSMRTPSYYYVKGEKMEKPSEASL
For the protein B2, the Km was over 2000 µM in series [4], at least 2000 µM in series [5], over 2000 µM in series [6] and over 2000 µM in series [7].
